# High-throughput results from PubChem.
# Lipid droplet = hepatic lipid droplet formation modulation; AML12 mouse hepatocytes, oleate lipid droplets, BODIPY imaging; inhibition, % at 6.5 µM; actives 0.4% (n = 240,000); AID 1656;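 active = lipid droplet intensity inhibited by at least 50%, with more than 500 cells counted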
#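 Material: mouse AML12 hepatocyte cell line, fixed after treatment; Timing: compound with oleate, overnight; Technique: high-content imaging of BODIPY-stained droplets and DAPI nuclei; Probe or stimulus: oleate, 100 µM final; Dosing: compound at 6.5 µM only.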
# CHT block = inhibits the human high affinity choline transporter; Q9GZV3; CHT-expressing cells, membrane potential dye, choline response; hits give low values; B-score at 10 µM; actives 0.86% (n = 310,000); AID 488975;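 active = B-score over 3 SD under the library average, and starting fluorescence ratio not unusually high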;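 also: choline stimulus applied at its EC90 after an EC20 pre-addition; B-score computed on integrated fluorescence ratio after choline addition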
# HSF1 inh = HSF1 inhibition; NIH3T3-HGL HSE-luciferase, MG132-induced, luminescence 8 h; hits give low values; activity change, negative = inhibition, % at 7.5 µM (by protocol); actives 0.77% (n = 300,000);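 active = more than half of replicate wells show activity change below -50%, luminescence cut by over half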;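 also: luciferase reports HSF-1 transcriptional activity via heat shock element; 0% = median of DMSO wells and -100% = zero luminescence signal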
# HSF1 activator = increases HSF-1 driven luciferase reporter signal; NIH3T3-HGL HSF-1 luciferase reporter, MG132, 8 h; 100% = twice DMSO control signal; actives 1.7% (n = 300,000); activation, % at 9 µM; AID 504408;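 active = mean replicate activation of at least 50% with a set share of replicates each reaching 50%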;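 also: 0% = median of the neutral control wells and 100% = twice that signal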
# CHT PAM = allosteric activators of human choline transporter CHT; B-score at 10 µM; CHT-expressing cells, membrane potential dye, choline EC20; hits give high values; LV-AA mutant CHT in HEK293 cells; actives 0.49% (n = 310,000);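 active = initial fluorescence not abnormally high and integrated response B-score, plate-corrected, over 3 SD above library mean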
# PHOSPHO1 block = PHOSPHO1 (human) inhibition. Q8TCT1. recombinant PHOSPHO1, absorbance phosphatase assay. inhibition, % at 13.3 µM. actives 1.1% (n = 290,000). AID 1565; in the data active = inhibition above about 60%
# Target sequence (Q8TCT1 whole entry, looked up): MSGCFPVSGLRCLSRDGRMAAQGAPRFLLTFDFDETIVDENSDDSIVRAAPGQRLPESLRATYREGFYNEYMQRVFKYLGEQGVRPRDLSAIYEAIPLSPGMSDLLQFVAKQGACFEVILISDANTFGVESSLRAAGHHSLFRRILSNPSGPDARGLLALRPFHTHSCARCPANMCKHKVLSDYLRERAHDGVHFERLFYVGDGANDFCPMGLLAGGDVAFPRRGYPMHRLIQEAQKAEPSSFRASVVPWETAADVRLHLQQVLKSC
# CHT inh conf = confirmation of human choline transporter CHT inhibitors; shares compounds with CHT block; CHT-expressing cells, choline membrane potential dye; LV-to-AA substituted CHT, HEK293 cells; actives 70% (n = 2,400); CHT activity remaining % of control (hits give low values), % at 10 µM; AID 493221;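 active = choline transporter activity left, mean of duplicates at 10 µM, below buffer-only control mean minus 3 SD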;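 also: depolarization triggered by choline at its EC90 following an EC20 pre-addition; 0% = hemicholinium-3 full block and 100% = buffer-only control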
# HEK293 CHT ctr = activity in parental HEK293 cells lacking CHT | shares compounds with CHT block | membrane potential dye, choline response; active = decrease or increase beyond buffer ±3SD | membrane potential ratio readout (active if shifted either direction beyond buffer ±3SD; no single direction) at 10 µM | actives 4% (n = 2,400) | AID 493222;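 also: parental cells lack the transporter so any hit is non-specific; ratio is peak minus trough fluorescence over baseline after EC90 choline challenge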
# Active calls of the source: *; i = inactive; . = no result given. A selection: hits, their analogues and other compounds. The true share with any hit is near 4.9%.
SMILES,Lipid droplet,CHT block,HSF1 inh,HSF1 activator,CHT PAM,PHOSPHO1 block,CHT inh conf,HEK293 CHT ctr
O=C(CSc1nc2ccsc2c(=O)n1CC1CCC(C(=O)O)CC1)NCCc1ccc(Cl)cc1 (configuration not stated),-24,i,-6,14,i,22,.,.
O=S(=O)(CCN1CCOCC1)c1ccccc1,12,i,-2,6,i,16,.,.
COc1ccc(OCC(=O)Nc2ccc(NC(=O)c3cccs3)c(OC)c2)cc1,3,i,-2,11,i,37,.,.
O=C(NC(=S)NNC(=O)c1cccs1)c1ccc(Br)o1,-2,-7.5*,5,2,i,94*,43%*,i
Cc1ccccc1C(=O)N=c1ccn(-c2nc3ccccc3nc2NS(=O)(=O)c2ccc(F)cc2)cc1,22,-5.9*,1,-2,i,51,i,i
CCCCn1c(=O)[nH]c(=O)c2c1nc(Cn1ncc(Cl)c(Cl)c1=O)n2CCC,-15,-6.1*,-93*,-93,i,30,53%*,i
Cc1ccc(S(=O)(=O)NNC(=O)c2cccs2)c(C)c1,-22,i,1,-1,i,7,.,.
Cc1cc2nc(C)c(Cl)c(=O)n2[nH]1,-1,-7.4*,-7,12,i,44,20%*,i
COc1ccc(C(CCNC(C)c2ccccc2)C(C)C)cc1 (configuration not stated),-30,i,0,4,i,38,.,.
NS(=O)(=O)c1ccc(CCNCc2ccccc2OCc2ccc(Cl)cc2)cc1,0,-5.1*,5,2,i,-6,27%*,i
CN(CCC#N)C(=O)COC(=O)c1ccccc1C(=O)c1ccc(Cl)c([N+](=O)[O-])c1,2,-4.9*,14,16,i,12,49%*,i
COc1ccc(C(=O)N2CCN(c3ncnc4c(-c5ccccc5)nsc34)CC2)cc1,-19,.,-5,7,.,18,.,.
Cc1cccc(OCC(O)Cn2c(=N)n(Cc3ccccc3)c3ccccc32)c1 (configuration not stated),-6,-12*,-6,4,i,24,57%*,i
CCOC(=O)C1CCN(C(=O)Cc2c(F)cccc2Cl)CC1,3,i,-1,-6,i,19,.,.
CC[N+]1(CC)CC2=Cc3c(ccc4ccccc34)CC2C1 (configuration not stated),-1,-6.4*,-1,-9,i,15,46%*,i
O=c1c2cc(NC(=S)NC3CCCCC3)ccc2nc2n1CCCCC2,5,-5.4*,25,40,i,24,58%*,i
COc1ccc(CSc2nc3nc(C)cc(C)n3n2)cc1F,-17,-6*,0,10,i,-2,46%*,i
Cc1ccc(C(=O)NCC(=O)NCCCc2ccccc2)cc1,-24,-5*,-6,-1,i,6,57%*,i
N#CC12CCCCC1CC1CCCCC1(C#N)N2CCO (configuration not stated),.,-5.7*,-2,-11,i,12,i,i
COc1ccc(CN(C(=O)c2ccc3c(c2)OCCO3)C(C(=O)NC2CCCCC2)c2ccc3ncccc3c2)cc1 (configuration not stated),.,-9.2*,-6,-2,i,4,16%*,i
O=C(Cn1nc(Cl)nc1Cl)c1ccc([N+](=O)[O-])cc1,13,i,13,27,i,18,.,.
O=C(CN1CCN(Cc2ccc(Cl)cc2)CC1)N/N=C/c1cccs1,9,i,-3,-15,i,36,.,.
Cc1noc(C)c1COC(=O)c1ccc(F)c(S(=O)(=O)N2CCCCC2)c1,-6,-5*,7,7,i,-16,69%*,i
O=S1(=O)CC2NC(=S)N(c3cccc(Br)c3)C2C1 (configuration not stated),23,i,-1,-14,i,37,.,.
O=C(NCc1ccc2c(c1)OCO2)c1ccc(CSCc2ccc(Cl)cc2)o1,4,i,-1,-20,i,14,.,.
SMILES,Lipid droplet,CHT block,HSF1 inh,HSF1 activator,CHT PAM,PHOSPHO1 block,CHT inh conf,HEK293 CHT ctr
Cc1ccc(C)c(NC(=O)CN(C)C(=O)c2cc3ccccc3o2)c1,13,i,-6,-2,i,32,.,.
CCOC(=O)C1CCN(c2c(NCc3ccc(C(=O)NC4CCCC4)cc3)c(=O)c2=O)CC1,.,i,7,10,i,4,.,.
CCc1ccc(-n2c(SCc3c(C)noc3C)nnc2-c2ccncc2)cc1,-5,-5.1*,6,19,i,35,i,i
COc1ccc2c(Cl)c(-c3nnc4n3CCCCC4)sc2c1,.,-6.2*,-15,-10,i,9,i,i
CCOc1cc(/C=C2\C(=O)ON=C2c2ccccc2)cc(Br)c1O,-4,-5.6*,2,-2,i,33,44%*,i
Cc1cc(C)c(NC(=O)COC(=O)c2cccc3c2C(=O)c2ccccc2C3=O)c(C)c1,-1,-5.1*,13,-5,i,2,i,i
Cc1ccsc1C(=O)OCC(=O)NCCCc1ccccc1,3,i,0,-4,i,12,.,.
COCCC(=O)N1CCC(Oc2ccc(C(=O)NCCc3cn[nH]c3)cc2)CC1,-2,i,-7,-25,i,22,.,.
CC(NC(=O)c1ccc(F)cc1)c1ccc2c(c1)CCCC2 (configuration not stated),.,-6.2*,4,6,i,1,41%*,i
O=C(O)CN1C(=O)C(=O)N(Cc2c(F)cccc2Cl)C1=O,-1,i,1,0,i,29,.,.
O=C1CCN(CCc2ccccc2)CCN1CCSc1ccccc1,2,-5*,4,6,i,-19,50%*,i
